Bioassay records deposited in PubChem BioAssay by Johns Hopkins Ion Channel Center.
In the library only some 3.5% were active in any assay of this set; here they are far more common.
RGS4 act: potentiators or activators of RGS4; 310,000 tested, 0.92% active; HEK293 M3R/inducible RGS4, carbachol calcium flux Fluo4; stronger effect = lower value; B-score at 10 µM;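 active means B-score of the integrated calcium signal more than 4 SD below the library mean, with starting fluorescence not abnormally high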;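 further: negative B-score means reduced calcium response which marks RGS4 activation or potentiation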
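Also added: carbachol at ECmax as muscarinic agonist stimulus; Assay system: HEK293 cells with stable M3R and inducible RGS4; Timing: overnight RGS4 induction, 30 min dye load 37 °C, 20 min compound RT; Measured by: Fluo4-AM (2 µM) calcium-flux fluorescence, kinetic read.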
MrgX1 antag: blocks BAM8-22 activation of human MrgX1 receptor | Q96LB2 | MRGX1-HEK293 calcium flux, Fluo-4, BAM8-22 antagonism; stronger effect = lower value | B-score at 10 µM | 310,000 tested, 1.3% active | AID 588676;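 active means calcium-response B-score plate-corrected more than 3 library SD below zero, starting fluorescence within 5 deviations, no agonist response on first addition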;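 further: peak minus trough fluorescence over baseline after final BAM8-22 challenge near maximal dose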
Target sequence (Q96LB2 whole entry, looked up): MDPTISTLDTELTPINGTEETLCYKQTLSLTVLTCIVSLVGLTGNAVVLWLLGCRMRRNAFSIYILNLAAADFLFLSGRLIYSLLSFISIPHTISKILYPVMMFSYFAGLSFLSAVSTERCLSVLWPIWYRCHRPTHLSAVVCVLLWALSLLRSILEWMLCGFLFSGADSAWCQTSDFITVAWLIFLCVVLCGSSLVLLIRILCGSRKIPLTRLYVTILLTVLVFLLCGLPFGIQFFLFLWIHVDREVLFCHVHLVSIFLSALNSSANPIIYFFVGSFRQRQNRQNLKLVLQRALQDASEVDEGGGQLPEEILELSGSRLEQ
MrgX1 PAM: human MrgX1 positive allosteric modulation, primary screen | Q96LB2 | MrgX1-HEK293, Fluo-4 calcium flux, FDSS; stronger effect = higher value | B-score at 10 µM | 310,000 tested, 0.63% active;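 active means plate-corrected calcium response at least 3 library SD above typical, normal starting fluorescence, not activating the receptor alone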;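 further: compound read alongside a low EC10 to EC30 dose of BAM8-22 agonist; peak minus trough fluorescence over baseline measured at the second addition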
MrgX1 ag: activates human MrgX1 receptor signaling; MrgX1-HEK293 cells, Fluo-4 calcium fluorescence, agonist mode; stronger effect = higher value; B-score at 10 µM; 310,000 tested, 0.44% active; AID 588627;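 active means calcium response B-score plate-corrected fluorescence ratio at least 3 library SD, with starting fluorescence B-score inside 5 SD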
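Assay system: MrgX1-expressing HEK293 cells / Amount: fifteen thousand cells per well / Doses: test compound in the initial addition of three / Timing: cells plated overnight, dye loaded 0.5 h 37 °C, 0.5 h room temperature / Technique: kinetic calcium dye fluorescence, Fluo-4 NW / Control set: positive and negative controls per plate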
RGS4 block: human RGS4 inhibition; HEK293 M3R/RGS4 inducible, Fluo-4 calcium flux; stronger effect = higher value; triggered by carbachol at its EC20; B-score at 10 µM; 310,000 tested, 0.45% active; AID 463165;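 active means B-score, a plate-corrected calcium signal, over three deviations above library mean, with baseline fluorescence within five deviations of library mean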;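 further: RGS4 expression induced by doxycycline in cells with stable M3 receptor; B-score is computed from the integrated fluorescence ratio over baseline after carbachol; higher B-score means a larger calcium signal and so more RGS4 inhibition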
Target sequence (P49798 whole entry, looked up): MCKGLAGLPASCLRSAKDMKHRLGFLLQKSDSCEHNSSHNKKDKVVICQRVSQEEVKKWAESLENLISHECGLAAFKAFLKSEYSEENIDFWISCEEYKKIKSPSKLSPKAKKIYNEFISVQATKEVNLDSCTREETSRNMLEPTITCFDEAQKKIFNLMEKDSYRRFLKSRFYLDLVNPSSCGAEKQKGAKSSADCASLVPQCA
MrgX1 antag conf: human MrgX1 receptor antagonism, re-confirmation screen. shares compounds with MrgX1 antag. MrgX1-HEK293, BAM8-22 calcium flux, Fluo-4; stronger effect = lower value. remaining BAM8-22 calcium response % of control (stronger effect = lower value), % at 10 µM. 2,300 tested, 19% active;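 active means remaining agonist calcium response no higher than 100% minus 3 SD of agonist-only control wells, with starting fluorescence near control levels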;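 further: agonist BAM8-22 given at a near maximal EC90 to ECmax level; peak minus minimum fluorescence divided by baseline after agonist addition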
HEK293 Ca flux: activity in parental HEK293 cells lacking MrgX1; 4,000 tested, 2% active; Fluo-4 calcium fluorescence, FDSS; AID 624111; shares compounds with MrgX1 antag; fluorescence ratio F(max-min)/F0 at 10 µM;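 active means duplicate-averaged calcium fluorescence ratio at least three times the standard deviation of buffer wells, a nonspecific response in parental cells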
HEK293 Ca counter: activity in parental HEK293 cells without MrgX1; shares compounds with MrgX1 antag; parental HEK293 calcium flux, Fluo-4 fluorescence ratio; stronger effect = higher value; fluorescence ratio F(max-min)/F0 at 10 µM; 4,000 tested, 0.4% active; AID 624114;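 active means calcium fluorescence ratio, averaged over duplicates, at least 3 SD of the buffer-well ratio, meaning a nonspecific response in receptor-free cells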;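 further: untransfected parental HEK293 lacking MrgX1 used as counterscreen for MrgX1 allosteric activators; fluorescence change taken during the second addition on a kinetic imager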
HEK293 Ca cntr2: MrgX1 activator counter-screen hit in parental HEK293 cells. shares compounds with MrgX1 antag. Fluo-4 calcium fluorescence (FDSS); stronger effect = higher value. fluorescence ratio F(max-min)/F0 at 10 µM. 4,000 tested, 8.7% active. AID 624115;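 active means calcium fluorescence ratio at least three times the spread of buffer wells, meaning a non-specific response in parental cells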
* marks the source's active call; other numbers are inactive results; i = inactive; / = no result given.

SMILES	RGS4 act	MrgX1 antag	MrgX1 PAM	MrgX1 ag	RGS4 block	MrgX1 antag conf	HEK293 Ca flux	HEK293 Ca counter	HEK293 Ca cntr2
CN(C)CCCSc1nc2ccccc2s1	i	-7.1*	i	i	i	69%*	i	i	i
Cn1c(=O)c2[nH]c(N3CCCCC3)nc2n(C)c1=O	i	i	i	i	i	/	/	/	/
CCOC(=O)c1sc(NC(=S)NC(=O)c2cccc(Cl)c2)c(C(=O)OCC)c1C	i	-4.9*	i	i	i	i	i	i	i
Cc1ccc(NC(=O)CCNS(=O)(=O)c2cc(Br)cnc2N)c(Cl)c1	i	-5.5*	i	i	i	i	i	i	i
CCOc1ccc(OCCN2C(=O)NC3(CCCc4ccccc43)C2=O)cc1 (centres undefined)	i	-5.5*	i	i	i	i	i	i	i
CC(c1ccccc1)C1C(C#N)=C(N)OC2=C1C(=O)CC(C)(C)C2 (centres undefined)	i	i	i	i	i	/	/	/	/
COc1ccc(S(=O)(=O)N2CCCCC2)cc1N(C)S(=O)(=O)c1ccccc1	i	i	i	i	i	/	/	/	/
CCOC(=O)N1CCN(c2c(N3CCOCC3)c(=O)c2=O)CC1	i	i	i	i	i	/	/	/	/
CCOC(=O)c1ccc(NC(=O)/C=C/c2cccs2)cc1	i	i	i	i	i	/	/	/	/
O=C(NCc1ccccc1F)c1ccc(S(=O)(=O)Nc2cccc(C(F)(F)F)c2)cc1	i	i	i	i	i	/	/	/	/
O=C1CC(c2cccc(Oc3ccccc3)c2)NC(=O)N1 (centres undefined)	i	-8.2*	i	i	i	i	i	i	i
Cn1c(=O)oc2cc(S(=O)(=O)NCCC(=O)N3CCc4ccccc43)ccc21	i	-5.1*	i	i	i	i	i	i	i
COCCCNC(=O)C1CC(=O)N(C2CCCC2)C1 (centres undefined)	i	-4.8*	i	i	i	i	i	i	i
CC(C)c1ccc(NS(=O)(=O)c2ccc(N3C(=O)CCC3=O)cc2)cc1	i	i	i	i	i	/	/	/	/
COc1ccc(Cl)cc1C(=O)NCC(c1ccco1)N1CCCC1 (centres undefined)	i	-5.2*	i	i	i	i	i	i	i
COc1ccccc1NC(=O)c1nn(C)cc1Br	/	-7.6*	i	i	/	i	i	i	i
Cc1ccc(NC(=S)NCCc2ccccc2)c(C)c1	i	-5.2*	i	i	i	i	i	i	i
CNC(=S)NNC(=O)c1c(C)nc2cc(C)ccn12	i	i	i	i	i	/	/	/	/
CC1(O)C(=O)C=C2C=C(C3CC3)OC=C2C1=O (centres undefined)	i	i	i	i	i	/	/	/	/
O=C(NCCO)c1ccc2[nH]c3c(c2c1)CCCC3	i	-6.5*	i	i	i	i	i	i	i
O=C(Nc1nnc(SCC(=O)N2CCOCC2)s1)C1CC(=O)N(c2ccccc2)C1 (centres undefined)	i	i	i	i	i	/	/	/	/
CN(C)CCCN(C(=O)CCSc1ccccc1)c1nc2cc3c(cc2s1)OCO3	i	i	i	i	i	/	/	/	/
COc1ccc(/C=C/c2nc3cc(-c4ccccc4)ccc3o2)cc1O	i	-4.5*	i	i	i	i	i	i	i
